Active and inactive are the calls of the source. The calls are words filed in the database; no cut-off is given here.
Columns and labels:
[1] = tested on: Mus musculus; test: Enlarged lymph in gross pathological observations with hypervitaminosis A in mice at 0.2 mg/kg/day dose with gross observations/total number of animals in group; 16/16; assay type: functional, organism-based
[2] = tested on: Mus musculus; test: Enlarged lymph in gross pathological observations with hypervitaminosis A in mice at 0.01 mg/kg/day dose with gross observations/total number of animals in group; 6/8; assay type: functional, organism-based
[3] = tested on: Mus musculus; test: Avoiding pressure on limbs at 0.01 mg/kg/day dose in mice hypervitaminosis; 0/16; assay type: functional, organism-based; conditions: Limb
[4] = tested on: Mus musculus; test: Effects of retinoids on thymus to body weight ratios in mice at 0.05 mg/kg/day dose
[5] = tested on: Mus musculus; test: Fracture incidents in mouse at 0.01 mg/kg/day; 1/7
[6] = Mortality rate in mice at 0.2 mg/kg/day; range (8-19); assay type: ADME, organism-based; conditions: mouse, in vivo
In short: (§1)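 Male B6D2F1 mice given compound daily by gavage in corn oil at the stated dose levels, with corn oil vehicle controls. Deaths counted as animals found dead or sacrificed moribund, with day(s) of death recorded. Heteroarotinoid groups ran to day 65 and low-dose reference groups to day 25.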

[7] = tested on: Mus musculus; test: Average number of fractures per mouse at 0.01 mg/kg/day
[8] = tested on: Mus musculus; test: Effect of compound on adrenal to body weight ratios in mice at 0.01 mg/kg/day dose; measured on day 25
[9] = tested on: Mus musculus; test: Alopecia observed at 0.1 mg/kg/day dose in mice with hypervitaminosis; 10/16; assay type: functional, organism-based
[10] = tested on: Mus musculus; test: Effect of compound on right testicle to body weight ratios in mice at 0.01 mg/kg/day dose on day 25; assay type: functional, organism-based
[11] = tested on: Mus musculus; test: Effect of compound on right testicle to body weight ratios in mice at 0.4 mg/kg/day dose on day 65; dead on day 65; assay type: functional, organism-based
[12] = tested on: Mus musculus; test: Skin scaling at 0.4 mg/kg/day in mice with hypervitaminosis; 15/16; assay type: functional, organism-based
[13] = tested on: Mus musculus; test: Effect of compound on Spleen to body weight ratios in mice at 0.2 mg/kg/day dose on day 65; dead by day 65; assay type: functional, organism-based
In short: (§2)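 Male B6D2F1 mice dosed daily by gavage with compound in corn oil; vehicle 1 (corn oil) controls run to termination on day 65. Low, mid 1, mid 2 and high dose groups, with dosage increases partway through the study. Organ-to-body weight ratios (×1000) taken at necropsy on day 65, reported as mean ± SD for 4 to 8 animals and as % difference from vehicle.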

[14] = tested on: Mus musculus; test: Skin scaling at 0.8 mg/kg/day in mice with hypervitaminosis; 12/16; assay type: functional, organism-based
[15] = tested on: Mus musculus; test: Enlarged spleen in gross pathological observations with hypervitaminosis A at 0.05 mg/kg/day dose with gross observations/total number of animals in group; 5/8; assay type: functional, organism-based
[16] = tested on: Mus musculus; test: Alopecia observed at 0.8 mg/kg/day dose in mice with hypervitaminosis; 3/16; assay type: functional, organism-based
[17] = tested on: Mus musculus; test: Avoiding pressure on limbs at 0.8 mg/kg/day dose in mice hypervitaminosis; 0/16; assay type: functional, organism-based; conditions: Limb
[18] = tested on: Mus musculus; test: Average number of fractures per mouse at 0.4 mg/kg/day
[19] = tested on: Mus musculus; test: Enlarged spleen in Gross pathological observations with hypervitaminosis A at 0.01 mg/kg/day dose with gross observations/total number of animals in group; 5/8; assay type: functional, organism-based
[20] = Mortality rate in mice at 0.01 mg/kg/day; assay type: ADME, organism-based; conditions: mouse, in vivo; in short: as §1
[21] = tested on: Mus musculus; test: Effect of compound on Spleen to body weight ratios in mice at 0.05 mg/kg/day dose; measured on day 25
[22] = tested on: Mus musculus; test: Enlarged spleen in Gross pathological observations with hypervitaminosis A in mice at 0.1 mg/kg/day dose with gross observations/total number of animals in group; 4/16; assay type: functional, organism-based
[23] = tested on: Mus musculus; test: Skin scaling at 0.2 mg/kg/day in mice with hypervitaminosis; 14/16; assay type: functional, organism-based
[24] = species on record: Mus musculus; test: Alopecia in mice observed at mid dose 2 with Hypervitaminosis; 1/16; assay type: functional, organism-based
[25] = species on record: Mus musculus; test: Average number of fractures per mouse at lmid dose 1
[26] = species on record: Mus musculus; test: Mortality rate in mice in mid dose 1; assay type: functional; in short: as §1
[27] = species on record: Mus musculus; test: Alopecia in mice observed at high dose with Hypervitaminosis; 4/16; assay type: functional, organism-based
[28] = species on record: Mus musculus; test: Skin scaling in mice at high dose with Hypervitaminosis; 2/16; assay type: functional, organism-based
[29] = species on record: Mus musculus; test: Enlarged lymph in gross pathological observations in mice with hypervitaminosis A at mid dose 2 with gross observations/total number of mice in group; 1/16; assay type: functional, organism-based
[30] = species on record: Mus musculus; test: Enlarged lymph in gross pathological observations in mice with hypervitaminosis A at mid dose 1 with gross observations/total number of mice in group; 2/16; assay type: functional, organism-based
[31] = species on record: Mus musculus; test: Enlarged spleen in Gross pathological observations in mice with hypervitaminosis A at mid dose 1 with gross observations/total number of mice in group; 1/16; assay type: functional, organism-based
[32] = species on record: Mus musculus; test: Effect of compound on right testicle to body weight ratios in mice at high dose on day 65; all the animals died by day 65; assay type: functional, organism-based; in short: as §2
[33] = species on record: Mus musculus; test: Enlarged lymph in gross pathological observations in mice with hypervitaminosis A at mid dose 1 with gross observations/total number of mice in group; 6/16; assay type: functional, organism-based
[34] = species on record: Mus musculus; test: Effect of compound on white blood cells levels in mice at mid dose 2 on day 8; assay type: functional
In short: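 Male B6D2F1 mice were gavaged daily with compound in corn oil at low, mid 1, mid 2 or high dose. Serum triglycerides and circulating white blood cells were measured on the stated day (8, 29, 36, 65). Values are group mean ± SD expressed as % relative to corn-oil vehicle, with significance at p ≤ 0.05.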

[35] = species on record: Mus musculus; test: Enlarged spleen in Gross pathological observations in mice with hypervitaminosis A at high dose with gross observations/total number of mice in group; 4/16; assay type: functional, organism-based
[36] = species on record: Mus musculus; test: Fracture incidence in mouse at mid dose 1; 5/8
[37] = species on record: Mus musculus; test: Fracture incidence in mouse at low dose; 2/8
[38] = species on record: Mus musculus; test: Effect of compound on serum Alkaline phosphatase levels in mice at mid dose 1 on day 36; assay type: functional
In short: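 Male B6D2F1 mice dosed daily by oral gavage in corn oil at low, mid 1, mid 2 or high dose. Blood sampled on set days (8, 29, 36, 65) for clinical chemistry, serum alkaline phosphatase and triglycerides. Group mean ± SD reported as % relative to vehicle 1; significance p < 0.05 versus corn oil vehicle.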

[39] = species on record: Mus musculus; test: Enlarged spleen in Gross pathological observations in mice with hypervitaminosis A at mid dose 2 with gross observations/total number of mice in group; 6/16
[40] = species on record: Mus musculus; test: Compound toxicity determined by total dose to termination (day 25/65) in high dose; assay type: functional
In short: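 Male B6D2F1 mice given daily oral gavage in corn oil; dosages increased during the study (day 30 or day 51 depending on compound). Cumulative dose in mg/kg administered up to termination (day 65, or day 25 for TTNPB 0.01/0.05 mg/kg/day groups).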

C/C(=C\c1ccc(C(=O)O)cc1)c1ccc2c(c1)C(C)(C)CCC2(C)C
Activity [1]: Active | Activity [2]: Active | Activity [3]: inactive | Activity [4]: Toxic | Activity [5]: inactive | Mortality [6]: 6 day of death | Activity [7]: 0.1 | Activity [8]: Toxic | Activity [9]: Weak activity | Activity [10]: Toxic | Activity [11]: Toxic | Activity [12]: Active | Activity [13]: Toxic | Activity [14]: Active | Activity [15]: Weak activity | Activity [16]: inactive | Activity [17]: inactive | Activity [18]: 0.4 | Activity [19]: Weak activity | Mortality [20]: 0 day of death | Activity [21]: Toxic | Activity [22]: Weak activity | Activity [23]: Active

CC(/C=C/C=C(\C)c1ccc2c(c1)C(C)(C)CCS2)=C\C(=O)O
Activity [24]: inactive | Activity [25]: 0

CC(/C=C/C=C(\C)c1ccc2c(c1)C(C)(C)CCO2)=C\C(=O)O
Mortality [26]: 0 day of death | Activity [27]: Weak activity | Activity [28]: inactive | Activity [29]: inactive | Activity [30]: inactive | Activity [31]: inactive

C/C(=C\c1ccc(C(=O)O)cc1)c1ccc2c(c1)C(C)(C)CCO2
Activity [32]: Toxic | Activity [33]: Weak activity | Activity [34]: 5.26 | Activity [35]: Weak activity | Activity [36]: Weak activity | Activity [37]: Weak activity | Activity [38]: 81.5 | Activity [39]: Weak activity | Total dose [40]: 1176.8 mg/kg

Source: ChEMBL document CHEMBL1130202, “Biologically active heteroarotinoids exhibiting anticancer activity and decreased toxicity” (J Med Chem, 1997)
